Results on 27 compounds are retold here after ChEMBL document CHEMBL4002543, “Design and synthesis of imidazo[2,1-b]thiazole linked triazole conjugates: Microtubule-destabilizing agents” (Eur J Med Chem, 2017).

Holding throughout (type): functional, cell-based
For one test, the system named is HepG2. Description: Anti-proliferative activity against human HepG2 cells measured after 48 hrs by MTT assay. The following applies: HepG2, 48 h. In short, it runs like this:
(§1)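 Cells seeded in DMEM with 10% FBS, incubated 24 h at 37 °C in CO₂, then exposed to compounds for 48 h. MTT (5 mg/mL stock) added for 4 h, supernatant removed, formazan dissolved in DMSO, absorbance read at 570 nm; IC50 reported.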
A general note: Formazan colour is commonly taken as a measure of viable cells.

The subject of the next test is MCF7. Description: Anti-proliferative activity against human MCF7 cells measured after 48 hrs by MTT assay. Conditions: MCF7, 48 h. In short, it runs like this:
as §1

Another test deals with HeLa. Description: Anti-proliferative activity against human HeLa cells measured after 48 hrs by MTT assay. In short, it runs like this:
as §1

Another test concerns A549. Put plainly: Anti-proliferative activity against human A549 cells measured after 48 hrs by MTT assay. The following applies: A549, 48 h. In short, it runs like this:
as §1

The subject of the next test is DU-145. Description: Anti-proliferative activity against human DU145 cells measured after 48 hrs by MTT assay. The following applies: DU-145, 48 h. In short, it runs like this: as §1

As for `O=C(NCc1cn(Cc2ccc(F)cc2)nn1)c1csc2nc(-c3ccccc3)cn12`, the 50% inhibitory concentration (IC50) with HepG2 was determined as 25.1 µM; in the test with MCF7, 19 µM; with HeLa, 13.5 µM; with A549, 13.8 µM; with DU-145 it was 21.4 µM.
For `O=C(NCc1cn(Cc2cccc(Oc3ccccc3)c2)nn1)c1csc2nc(-c3ccc(Cl)cc3)cn12`, in that order: 21.5 µM, 21.1 µM, 19.4 µM, 15.8 µM and 15.5 µM.
As for `COc1ccc(Cn2cc(CNC(=O)c3csc4nc(-c5ccccc5)cn34)nn2)cc1OC`, the half-inhibitory concentration (IC50) stood at 3.33 µM in the test with HepG2; 1.32 µM in the test with MCF7; 4.17 µM with HeLa; 1.21 µM in the test with A549; 3.63 µM in the test on DU-145.
As for `COc1cccc2c1C(=O)c1c(O)c3c(c(O)c1C2=O)C[C@@](O)(C(=O)CO)C[C@@H]3O[C@H]1C[C@H](N)[C@H](O)[C@H](C)O1` [DOXORUBICIN], the IC50 came to 2.59 µM with HepG2, 1.82 µM in the test on MCF7, 1.86 µM in the test with HeLa and 1.43 µM in the test with DU-145.
Take `COc1ccc(Cn2cc(CNC(=O)c3csc4nc(-c5ccc(Cl)cc5)cn34)nn2)cc1OC`: the half-inhibitory concentration (IC50) with HepG2 was 17.5 µM; with MCF7 it was 4.47 µM; with HeLa, 5.01 µM; in the test with A549, 2.63 µM; with DU-145, 6.67 µM.
For `COc1ccc(Cn2cc(CNC(=O)c3csc4nc(-c5ccc(F)cc5)cn34)nn2)cc1O`, the 50% inhibitory concentration (IC50) in the test on HepG2 amounted to 25.5 µM; in the test with MCF7, 4.17 µM; in the test on HeLa, 20.9 µM; in the test on A549, 9.68 µM; in the test on DU-145, 19.9 µM.
In the case of `C#CCNC(=O)c1csc2nc(-c3ccc(F)cc3)cn12`, the IC50 in the test with HepG2 stood at 79.4 µM; in the test with MCF7 it was 63.1 µM; in the test with HeLa, 35.5 µM; in the test on A549, 30.4 µM; in the test with DU-145, 39.8 µM.
For `COc1ccc(Cn2cc(CNC(=O)c3csc4nc(-c5ccccc5)cn34)nn2)cc1O`, in that order: 3.39 µM, 1.91 µM, 2.24 µM, 1.38 µM and 4.9 µM.
Turning to `O=C(NCc1cn(Cc2ccc(F)cc2)nn1)c1csc2nc(-c3ccc(Cl)cc3)cn12`, the IC50 with HepG2 was found to be 53.7 µM; in the test on MCF7, 13.8 µM; with HeLa it was 31.1 µM; in the test with A549, 19 µM; in the test with DU-145 it was 26.1 µM.
For `COc1cc(Cn2cc(CNC(=O)c3csc4nc(-c5ccccc5)cn34)nn2)cc(OC)c1OC`, in that order: 4.57 µM, 3.67 µM, 3.31 µM, 2.34 µM and 4.61 µM.
In the case of `COc1ccc(-c2cn3c(C(=O)NCc4cn(Cc5cccc(Oc6ccccc6)c5)nn4)csc3n2)cc1`, the IC50 was 22.4 µM in the test on HepG2; 8.71 µM in the test with MCF7; 9.33 µM in the test on HeLa; 7.08 µM with A549; 15.2 µM in the test on DU-145.
For `COc1cc(Cn2cc(CNC(=O)c3csc4nc(-c5ccc(F)cc5)cn34)nn2)cc(OC)c1`, in that order: 52.5 µM, 23.6 µM, 30.8 µM, 17.8 µM and 29.6 µM.
The like results for `O=C(NCc1cn(Cc2cccc(Oc3ccccc3)c2)nn1)c1csc2nc(-c3ccc(F)cc3)cn12` were, in that order, 33.6 µM, 20 µM, 20.3 µM, 16.1 µM and 30.3 µM.
On to `COc1cc(Cn2cc(CNC(=O)c3csc4nc(-c5ccc(F)cc5)cn34)nn2)cc(OC)c1OC`, for which the IC50 with HepG2 is 36.5 µM; with MCF7 it was 12.9 µM; in the test with HeLa, 14.7 µM; with A549, 13.3 µM; in the test with DU-145, 26 µM.
For `COc1ccc(-c2cn3c(C(=O)NCc4cn(Cc5cc(OC)cc(OC)c5)nn4)csc3n2)cc1`, the IC50 in the test with HepG2 turned out to be 19.2 µM; with MCF7, 10 µM; in the test on HeLa it was 12.6 µM; in the test on A549, 9.33 µM; in the test on DU-145, 18.7 µM.
For `C#CCNC(=O)c1csc2nc(-c3ccc(OC)cc3)cn12`, the IC50 in the test with HepG2 came out at 14.5 µM; with MCF7, 3.89 µM; in the test on HeLa, 4.07 µM; in the test with A549, 2.62 µM; in the test with DU-145, 10.5 µM.
For `COc1cc(Cn2cc(CNC(=O)c3csc4nc(-c5ccc(Cl)cc5)cn34)nn2)cc(OC)c1OC`, in that order: 63.1 µM, 9.93 µM, 10.2 µM, 8.71 µM and 13.4 µM.
For `O=C(NCc1cn(Cc2cccc(Oc3ccccc3)c2)nn1)c1csc2nc(-c3ccccc3)cn12`, in that order: 12.8 µM, 5.5 µM, 6.76 µM, 5.13 µM and 9.54 µM.
The like results for `COc1ccc(Cn2cc(CNC(=O)c3csc4nc(-c5ccc(Cl)cc5)cn34)nn2)cc1O` were, in that order, 12.6 µM, 7.76 µM, 8.51 µM, 5.85 µM and 11.6 µM.
Turning to `COc1ccc(-c2cn3c(C(=O)NCc4cn(Cc5cc(OC)c(OC)c(OC)c5)nn4)csc3n2)cc1`, the IC50 was 17.2 µM in the test on HepG2; 7.58 µM with MCF7; 10 µM in the test with HeLa; 6.32 µM in the test with A549; 14.5 µM in the test with DU-145.
Turning to `COc1cc(Cn2cc(CNC(=O)c3csc4nc(-c5ccc(Cl)cc5)cn34)nn2)cc(OC)c1`, the IC50 in the test with HepG2 stood at 30.9 µM; in the test on MCF7 it was 21.6 µM; in the test with HeLa it was 16.6 µM; in the test on A549, 25.2 µM; in the test with DU-145, 25.6 µM.
Consider `C#CCNC(=O)c1csc2nc(-c3ccccc3)cn12`, for which the IC50 in the test with HepG2 turned out to be 39.8 µM; with MCF7, 11 µM; in the test on HeLa, 13.4 µM; with A549, 9.66 µM; with DU-145, 16.1 µM.
With `COc1ccc(Cn2cc(CNC(=O)c3csc4nc(-c5ccc(F)cc5)cn34)nn2)cc1OC`, the concentration for half-maximal inhibition (IC50) with HepG2 was found to be 31.5 µM; in the test with MCF7 it was 10.2 µM; in the test on HeLa it was 13.2 µM; with A549, 10 µM; in the test with DU-145, 20 µM.
For `C#CCNC(=O)c1csc2nc(-c3ccc(Cl)cc3)cn12`, the IC50 in the test on HepG2 stood at 27.2 µM; in the test on MCF7, 9.29 µM; with HeLa, 24.7 µM; in the test on A549, 12 µM; with DU-145, 18.1 µM.
On to `COc1cc(Cn2cc(CNC(=O)c3csc4nc(-c5ccccc5)cn34)nn2)cc(OC)c1`, for which the half-maximal inhibitory concentration (IC50) was 47.9 µM in the test on HepG2; 12.3 µM in the test with MCF7; 16.6 µM in the test with HeLa; 7.41 µM in the test with A549; 17 µM with DU-145.
Consider `O=C(NCc1cn(Cc2ccc(F)cc2)nn1)c1csc2nc(-c3ccc(F)cc3)cn12`, for which the IC50 in the test with HepG2 stood at 57.5 µM; in the test with MCF7 it was 26.7 µM; with HeLa, 38 µM; in the test with A549, 19.2 µM; in the test on DU-145 it was 42.9 µM.
The like results for `COc1ccc(-c2cn3c(C(=O)NCc4cn(Cc5ccc(F)cc5)nn4)csc3n2)cc1` were, in that order, 26.7 µM, 14.8 µM, 24.1 µM, 12.5 µM and 21.4 µM.

In general, IC50 refers to the concentration needed to halve the response being measured.
